Screens deposited in PubChem by several laboratories.
Insulin prom up: MIN6 insulin promoter up-regulation | MIN6 insulin promoter-GFP reporter, high-content imaging; active compounds read high | z-score at 5 µM | 0.3% of 190,000 active | AID 1625;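 active = z-score above 3 at 5 µM with at least 500 cells counted in the well; inconclusive = wells under 500 cells, flagged as cytotoxic or low count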
Autophagy HCS: modulators of autophagy; MEF GFP-LC3 puncta imaging; test concentration mostly 10 µM; calls only at 10 µM (by protocol); 0.98% of 190,000 active; AID 463193;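 active = percentage of spot-positive cells more than 3 SD above its plate mean, without a fluorescence outlier flag or 80% toxicity; inconclusive = no clear call, values can overlap the other calls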;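 note: spot-positive cell cutoff set from DMSO-treated cells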
ABCG2 block: blocks JC-1 efflux by human ABCG2 transporter; inhibition, % at 6.6 µM; AID 1325; 0.1% of 190,000 active; Q9UNQ0; IgMXP3 cells, flow cytometry;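 active = inhibition above 80%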;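 note: 0% = DMSO and 100% = nicardipine control wells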
Target sequence (Q9UNQ0 whole entry, looked up): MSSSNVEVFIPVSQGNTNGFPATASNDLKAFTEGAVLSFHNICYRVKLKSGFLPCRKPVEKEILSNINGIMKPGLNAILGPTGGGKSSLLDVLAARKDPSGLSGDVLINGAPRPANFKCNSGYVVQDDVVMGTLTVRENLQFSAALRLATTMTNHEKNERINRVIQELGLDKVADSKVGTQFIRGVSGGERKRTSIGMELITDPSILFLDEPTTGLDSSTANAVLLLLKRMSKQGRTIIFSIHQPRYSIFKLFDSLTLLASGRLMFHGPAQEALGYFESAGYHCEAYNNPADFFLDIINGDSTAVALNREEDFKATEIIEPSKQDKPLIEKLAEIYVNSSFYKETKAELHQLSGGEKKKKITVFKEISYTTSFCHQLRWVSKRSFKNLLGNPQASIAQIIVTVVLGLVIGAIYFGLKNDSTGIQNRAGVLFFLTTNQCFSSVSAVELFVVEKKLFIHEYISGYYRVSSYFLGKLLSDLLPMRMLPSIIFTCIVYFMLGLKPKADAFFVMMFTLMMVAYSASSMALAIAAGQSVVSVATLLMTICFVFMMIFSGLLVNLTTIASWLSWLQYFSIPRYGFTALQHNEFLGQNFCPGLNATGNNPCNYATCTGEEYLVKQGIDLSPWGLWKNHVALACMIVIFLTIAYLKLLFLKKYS
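Test system: IgMXP3 (ABCG2) plus far-red-tagged CCRF-Adr (ABCB1) cells / Amount: 3 million cells/mL in well / Reagent: JC-1 transporter substrate / Timing: 10 min compound exposure, 25 °C / Signal: flow cytometry, 530 nm JC-1 signal / Read-out: percent efflux inhibition, scaled nicardipine 100% to DMSO 0% / Benchmarks: nicardipine as high control, DMSO as low control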
ROMK mod: modulates human ROMK potassium channel activity. Tet-inducible ROMK, thallium flux fluorescence; actives lie on both sides. B-score at 10 µM. 2% of 130,000 active;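 active = signal ratio slope over the read window, or its plate-corrected B-score, at least 3 SD from the plate mean, either direction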;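 note: B-score of the F/F0 ratio slope over 7 to 12 s after thallium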
SDO1 yeast rescue: compounds rescuing growth of sdo1-depleted yeast, bone marrow failure model; S. cerevisiae sdo1-depleted JHY4D growth rescue, OD600 30 h; active compounds read high; pdr5 snq2 efflux-pump mutant strain; z-score at 10 µM; 0.21% of 140,000 active;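 active = z-score above 3 at both the 24 hr and the 30 hr optical density reads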;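 note: z-score against mean and SD of all compound wells on the same plate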
ABCB1 inh: human ABCB1 inhibition, ABCG2 as counter-screen. P08183. CCRF-Adr cells, JC-1 efflux, flow cytometry. inhibition, % at 6.6 µM. 0.067% of 190,000 active. AID 1326; in the data active = inhibition above about 40%;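 note: 0% = vehicle and 100% = reference inhibitor; higher value means more JC-1 retained so stronger ABCB1 efflux block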
ROMK retest: confirmation of human ROMK potassium channel modulators; normalized thallium flux (F/F0 slope) at 10 µM; ROMK thallium flux, fluorescence ratio; active compounds read low; shares compounds with ROMK mod; 54% of 3,000 active; AID 1917;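 active = Flux at 10 µM at least 3 SD below or above vehicle control mean in one or both replicates; inconclusive = no clear call, values can overlap the other calls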
Active calls of the source: *; i = inactive; ? = inconclusive; . = no result shown. Hits are enriched below; roughly 2.3% of the tested compounds scored in any of these assays.

SMILES | Insulin prom up | Autophagy HCS | ABCG2 block | ROMK mod | SDO1 yeast rescue | ABCB1 inh | ROMK retest
Cn1cccc1/C=N/NC(=O)C12CC3CC(CC(C3)C1)C2 | -0.12 | i | 1 | . | 0.66 | 0 | .
Cc1ccc(/C=C(\C#N)C(=O)Nc2c(C)cccc2C)s1 | 0.42 | i | 3 | . | -0.12 | 2 | .
CC(=O)N1CCN(C(=S)c2ccc(-c3ccc(Cl)cc3)o2)CC1 | -0.07 | i | 2 | -2.5* | -1.2 | 0 | 0.055*
Cc1cc(/C=N/NC(=O)C(O)(c2ccccc2)c2ccccc2)c(C)n1-c1ccccc1 | 0.96 | i | 2 | 2.7* | -0.22 | 0 | 0.097*
CCOC(=O)c1c(CSC(=N)N)n(C)c2cc(Br)c(OC(C)=O)cc12 | -0.33 | . | . | . | . | . | .
O=Cc1cccc(OC(=O)c2ccc(Cl)cc2Cl)c1 | -0.44 | i | 1 | 3* | -1.6 | 0 | 0.088
Cc1ccc(CNC(=O)C2CC3Cn4c(nc5cc6ccccc6cc54)C3N2C)o1 (stereo not drawn) | 0.35 | . | . | . | . | . | .
Cc1nc([N+](=O)[O-])c(SCC(N)=O)n1Cc1ccccc1 | -0.36 | i | 2 | -0.24 | . | 1 | .
CCN1CCN(CC(O)COc2ccc3c(c2)CCC3)CC1 (stereo not drawn) | -0.07 | i | 2 | -0.1 | 0.55 | 0 | .
O=S(=O)(NCc1ccccc1)NCc1ccccc1F | -0.28 | i | 0 | . | . | 0 | .
CCOc1ccc(C(=O)c2cc([N+](=O)[O-])ccc2N2CCOCC2)cc1 | -3.5 | i | 5 | 6.7* | -0.76 | . | 0.086
CC(=O)NCCCc1nc2ccccc2n1Cc1ccccc1F | -0.76 | . | . | 0.28 | . | . | .
CC(C)CCNC(=O)C(c1ccc(O)cc1)N(C(=O)C1COc2ccccc2O1)c1cccc(O)c1 (stereo not drawn) | -0.24 | i | 1 | -2.7* | . | 0 | 0.055*
COc1cc(OC)c(/C=N/NC(=O)c2ccc(Cn3nc([N+](=O)[O-])cc3C)cc2)c(OC)c1 | -0.08 | . | . | . | . | . | .
O=C(C1CCCN(S(=O)(=O)c2ccc(Cl)cc2)C1)N(Cc1cccs1)C1CC1 (stereo not drawn) | -0.53 | i | 3 | -4* | -2.6 | 2 | 0.058*
O=C(NC(=S)Nc1ccccc1Cl)c1csnn1 | -0.41 | i | 4 | . | 0.32 | -1 | .
N#CCC(=O)Nc1ccc(C(=O)NCC(c2ccco2)N2CCCCC2)cc1 (stereo not drawn) | 0.21 | i | 2 | 0.79 | . | 1 | .
